Laboratory results from ChEMBL document CHEMBL4513216, “Probing the Open Global Health Chemical Diversity Library for Multistage-Active Starting Points for Next-Generation Antimalarials” (ACS Infect Dis, 2020).

Assay: Toxicity liver stage against HepG2, at 10uM
Format: cell-based
Set-up: test concentration 10 uM, cell line HepG2-A16-CD81EGFP
Details: human, HepG2-A16-CD81EGFP cells; read-out: INHIBITION
How it was run: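 Uninfected HepG2-A16-CD81EGFP cells, 3 × 10^3 per well, 1536-well, plated on prespotted compound at 10 μM final, parasite-free screening media added to match infected plates; puromycin 10 μM positive, DMSO 0.5% negative; run in parallel with 48 h PbLuc assay at 37 °C, 5% CO2; viability by CellTiter-Glo luminescence, normalized to controls.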

Compared with `Cc1c(CN2CCCCC2)c(O)n(CCO)c(=O)c1C#N`, `COc1ccc(C(=O)N2C[C@@H](CN3CCCCC3)[C@@H](CO)C2)cc1Cl` is higher in cytotoxicity at 10 µM: -1.64% for the first, -0.703% for the second.

Compared with `N#CCc1ccc(NC(=O)Cn2cc(I)cn2)cc1`, `Cc1nn(C)c2cnn(CC(=O)NCc3ccc4c(c3)OCO4)c12` is lower in cytotoxicity at 10 µM: 8.44% for the first, 4.45% for the second.

Compared with `Cc1nc(N2CCCC2)ncc1-c1cc(O)nc(N2CCCCC2)n1`, `O=C(c1cccnc1)N1CCCC1c1nc(O)cc(-c2ccccn2)n1` (stereo not given) is lower in cytotoxicity at 10 µM: 10.7% for the first, -5.91% for the second.

Going from `CCC1=NC(SCC(=O)c2ccc(OC)cc2)c2cc(CC)sc2N1` (stereo not given) to `CCc1c(O)n(C(C)CC)c(SCC(=O)c2ccccc2)nc1=O` (stereo not given), the cytotoxicity at 10 µM falls from 9.4% to -2.11%.

Compared with `COCCC(=O)N1CCCC1c1csc(Nc2ncccn2)n1` (stereo not given), `O=C(c1cccc(F)c1)N1CCCC1c1ncc2c(n1)CCNC2` (stereo not given) is lower in cytotoxicity at 10 µM: -4.33% for the first, -12.2% for the second.

Going from `Cc1nccn1-c1cncc(C2CCCN2Cc2ccccc2)n1` (stereo not given) to `CSc1ncc(CNC(C)c2cnn(-c3ccccc3)c2C)cn1` (stereo not given), the cytotoxicity at 10 µM rises from -8.52% to -3.63%.

Going from `O=C(c1ccccc1Cl)N1CC[C@H](O)[C@@H](N2CCOCC2)CC1` to `O=C(NC1CCNC1)C1(N2CCCCC2)Cc2ccccc2C1` (stereo not given), the cytotoxicity at 10 µM falls from -4.91% to -5.76%.

First: CN(c1ncc(S(N)(=O)=O)s1)C1CCc2ccccc21 (stereo not given)
Second: COc1ccc(C2CC(=O)NCc3nc4ccccn4c32)cn1 (stereo not given)
The cytotoxicity at 10 µM of the first is higher: -1.62% for the first, -3.95% for the second.

Going from `CCN(C)CC1CCN(S(=O)(=O)c2cc(C)c(F)cc2Cl)C1` (stereo not given) to `CCS(=O)(=O)N1CCC(Nc2c(F)cc(C#N)cc2F)CC1`, the cytotoxicity at 10 µM rises from -8.38% to 8.13%.

First: CC(NC1(CNC(=O)OC(C)(C)C)CCOCC1)c1ccccc1 (stereo not given)
Second: CC(c1ccccn1)N(C)Cc1ccc(CCC(C)(C)O)cc1 (stereo not given)
The cytotoxicity at 10 µM of the first is higher: 3.63% for the first, 1.82% for the second.

Compared with `Cc1nn(C)c2ncc(S(=O)(=O)N3CCCC(C(N)=O)C3)cc12` (stereo not given), `Cc1cc(C(=O)N2CCCC(c3nncn3C)C2)no1` (stereo not given) is lower in cytotoxicity at 10 µM: 3.45% for the first, 0.541% for the second.

First: CCc1cc(CNC(=O)NCC(c2ccco2)N2CCCC2)[nH]n1 (stereo not given)
Second: CCC1CN(CC(=O)NCc2ccco2)CCO1 (stereo not given)
The cytotoxicity at 10 µM of the first is higher: 0.238% for the first, -7.66% for the second.

Compared with `CN(CC(=O)N1CCCC1c1noc(C2CC2)n1)C1CC1` (stereo not given), `NCC1CCN(c2nc(C3CCCC3)nc3c2CCNCC3)C1` (stereo not given) is higher in cytotoxicity at 10 µM: 9.62% for the first, 16.1% for the second.

Going from `Cc1cc(F)c2c(c1)CCCN2Cc1nc2c(cnn2C)c(=O)[nH]1` to `COc1cccc(-c2n[nH]c3c2CN(C(=O)c2cc(C)n(C)n2)CC3)c1`, the cytotoxicity at 10 µM falls from 1.89% to -0.159%.

Going from `O=C(NC1(c2nccs2)CCCC1)c1cc(C2CC2)on1` to `Cc1cc(N2CCC(c3ncc[nH]3)CC2)nc(N)n1`, the cytotoxicity at 10 µM falls from 6.65% to -7.54%.

First: COc1ccc(-c2cn([C@H](CO)CC(C)C)nn2)cn1
Second: CCN(Cc1nc(COC)no1)C(=O)CCn1c(C)cc2ccccc21
The cytotoxicity at 10 µM of the first is lower: -2.03% for the first, -0.0679% for the second.

Going from `CCn1c(C2CCCN(S(=O)(=O)C3CC3)C2)nn(CCN(C)C)c1=O` (stereo not given) to `Cc1cccc(N2CCC(N3CCCC4(CN(C)C(=O)O4)C3)CC2)c1C` (stereo not given), the cytotoxicity at 10 µM falls from 0.522% to -12.8%.

First: O=C1CC[C@@H](CN(Cc2ccncc2)Cc2nc(CC3CC3)no2)N1
Second: COc1ccc(C2CC(=O)NCc3nc(N(C)C)sc32)c(O)c1 (stereo not given)
The cytotoxicity at 10 µM of the first is higher: 3.86% for the first, 3.3% for the second.

First: CC(C)Oc1cc(N2C[C@H](C3CC3)[C@@H](N)C2)nc(N)n1
Second: CN1CCCCC1CCC(=O)NCCSc1cnn[nH]1 (stereo not given)
The cytotoxicity at 10 µM of the first is lower: -4.75% for the first, 0.00194% for the second.

Going from `O=C(CCc1cn[nH]c1)N1C[C@@H](CN2CCCCCC2)[C@@H](CO)C1` to `Cc1ccc(CN2CCOC3(CCN(CC4CCOC4)CC3)C2)cc1` (stereo not given), the cytotoxicity at 10 µM falls from 2.62% to -117%.

Compared with `O=C(c1ccon1)N1CCc2ncnc(NCc3cccnc3)c2CC1`, `O=C(CN1CCOC(CNc2cccnn2)C1)NCc1cccs1` (stereo not given) is lower in cytotoxicity at 10 µM: -1.9% for the first, -14% for the second.

Going from `FC(F)(F)COc1cccc(-c2nc3c([nH]2)CCNC3)c1` to `Cn1ccnc1CN1CCC2(CC1)COCCN(S(C)(=O)=O)C2`, the cytotoxicity at 10 µM falls from 4.5% to 3.39%.

Work on `CCCC1(CO)CCCN(C(=O)CNC(C)=O)C1` (stereo not given) yielded a cytotoxicity at 10 µM of 3.43%.
